Data taken from ChEMBL document CHEMBL1140700, “Substituted pyrazoles as hepatoselective HMG-CoA reductase inhibitors: discovery of (3R,5R)-7-[2-(4-fluoro-phenyl)-4-isopropyl-5-(4-methyl-benzylcarbamoyl)-2H-pyrazol-3-yl]-3,5-dihydroxyheptanoic acid (PF-3052334) as a candidate for the treatment of hypercholesterolemia” (J Med Chem, 2008).

Tests used:
[1] = biological target: T1, 3-hydroxy-3-methylglutaryl-coenzyme A reductase (Rattus norvegicus, UniProt P51639); assay: Inhibition of HMG-CoA reductase in Sprague-Dawley rat liver microsomes; set-up: species or system Microsome
T1 sequence (P51639 whole entry): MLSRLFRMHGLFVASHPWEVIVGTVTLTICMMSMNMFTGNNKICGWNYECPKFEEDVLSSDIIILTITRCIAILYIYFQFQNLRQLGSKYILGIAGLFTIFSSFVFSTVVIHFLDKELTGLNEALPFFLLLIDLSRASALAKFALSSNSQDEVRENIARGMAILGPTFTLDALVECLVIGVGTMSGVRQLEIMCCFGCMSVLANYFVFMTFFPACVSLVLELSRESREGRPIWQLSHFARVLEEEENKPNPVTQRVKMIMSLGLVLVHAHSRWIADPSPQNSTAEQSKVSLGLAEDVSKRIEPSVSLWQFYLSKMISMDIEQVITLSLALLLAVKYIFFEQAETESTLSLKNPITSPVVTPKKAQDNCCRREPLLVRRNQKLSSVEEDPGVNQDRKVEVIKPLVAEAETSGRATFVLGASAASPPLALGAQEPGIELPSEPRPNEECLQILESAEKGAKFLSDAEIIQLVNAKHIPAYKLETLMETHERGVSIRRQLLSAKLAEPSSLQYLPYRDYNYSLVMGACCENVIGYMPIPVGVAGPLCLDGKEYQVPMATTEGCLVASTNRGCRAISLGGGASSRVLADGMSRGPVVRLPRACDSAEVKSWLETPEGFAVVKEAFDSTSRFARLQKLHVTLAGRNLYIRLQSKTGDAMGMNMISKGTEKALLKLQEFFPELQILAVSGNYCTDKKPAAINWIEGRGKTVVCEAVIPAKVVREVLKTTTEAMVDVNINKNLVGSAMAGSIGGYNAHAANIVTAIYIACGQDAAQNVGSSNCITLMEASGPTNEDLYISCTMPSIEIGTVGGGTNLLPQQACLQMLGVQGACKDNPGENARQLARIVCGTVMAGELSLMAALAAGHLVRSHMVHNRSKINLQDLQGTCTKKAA
Method in brief: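 Rat liver microsomes (35 µg/mL) in 100 mM NaH2PO4, 10 mM imidazole, 10 mM EDTA, preincubated with compound in DMSO 0.5 h on ice; 14C-HMG-CoA (0.024 µCi) with 15 mM NADPH and 25 mM DTT added, 0.75 h at 37 °C. Stopped with HCl, lactonized to mevalonolactone, anion-exchange resin separation, scintillation counting; IC50 by curve fit.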

Hepatocyte [2] = assay: Inhibition of cholesterol synthesis in rat hepatocytes; format: functional, cell-based
Method in brief: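 Frozen rat hepatocytes on collagen-coated wells, 10^5 cells/well, grown 24 h in DMEM/10% FBS/10 mM HEPES. Compound preincubation 4 h, then 1 µCi/mL 14C acetic acid for 4 h more.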

L6 = assay: Inhibition of cholesterol synthesis in rat L6 cells; format: functional, cell-based
Syrian golden hamster [3] = assay: Inhibition of cholesterol synthesis in Goldern Syrian hamster blood at 10 mg/kg, po after 2 to 4 hrs relative to control; format: functional; conditions: Mesocricetus auratus, read-out: Inhibition
Method in brief: (§1)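 Hamsters on chow with 2.5% cholestyramine from 3 days prior; oral gavage of vehicle or compound (10 mpk), n = 8/group. At 2 h (2–4 h arm) or 4 h (4–6 h arm) postdose, i.p. 80 µCi 14C sodium acetate in 0.9% NaCl; euthanized 2 h later, cardiac blood, plasma saponified and extracted, 14C cholesterol counted; % change vs untreated controls.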

Syrian golden hamster [4] = assay: Inhibition of cholesterol synthesis in Golden Syrian hamster blood at 10 mg/kg, po after 4 to 6 hrs relative to control; format: functional; conditions: Mesocricetus auratus, read-out: Inhibition; method in brief: as §1
Hepatocyte [5] = assay: Ratio of IC50 for cholesterol synthesis in rat myocytes to rat hepatocytes; format: functional
Cavia porcellus [6] = assay: Reduction of LDL level in chow fed Hartley guinea pig serum at 20 mg/kg/day, po for 7 days relative to rosuvastatin; format: functional, Hartely; set-up: scale not given: the % may be the effect or the level left
Method in brief: (§2)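 Male Hartley guinea pigs (300–500 g) on chow diet 5025, acclimated ≥1 week; vehicle or compound suspension by daily oral gavage at 10 or 20 mpk (n = 8/group) for 7 days; sacrificed 2 h after final dose; LDL cholesterol as mean % change from vehicle group.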

Cavia porcellus [7] = assay: Reduction of LDL level in chow fed Hartley guinea pig serum at 10 mg/kg/day, po for 7 days relative to rosuvastatin; format: functional, Hartely; set-up: scale not given: the % may be the effect or the level left; conditions: in the assay text read “20 mg/kg/day” for “10 mg/kg/day”; method in brief: as §2
[8] = Lipophilicity, log P of the compound; format: physicochemical; conditions: octanol/water
Cavia porcellus [9] = assay: Reduction of LDL level in po dosed Hartley guinea pig plasma after 7 days; format: functional; conditions: Hartely, 168 h

Row | Structure (SMILES) | IC50 [1] [nM] | LogP [8] | IC50 (Hepatocyte [2]) [nM] | IC50 (L6) [nM] | % change in cholesterol synthesis vs control at 10 mg/kg (Syrian golden hamster [3]) [%] | Percent change in cholesterol synthesis vs control at 10 mg/kg (Syrian golden hamster [4]) [%] | Ratio IC50 (Hepatocyte [5]) | Activity (Cavia porcellus [6]) [%] | Activity (Cavia porcellus [7]) [%] | ED50 (Cavia porcellus [9]) [mg/kg]
1 | CC(C)c1c(CC[C@@H](O)C[C@@H](O)CC(=O)O)nn(-c2ccc(F)cc2)c1C(=O)NCc1ccccc1 | 520 | – | – | – | – | – | – | – | – | –
2 | COCc1cccc(CNC(=O)c2nn(-c3ccc(F)cc3)c(CC[C@@H](O)C[C@@H](O)CC(=O)[O-])c2C(C)C)c1.[Na+] | 7 | – | 0.7 | 1800 | -71 | -19 | 2600 | -42 | – | –
3 | CC(C)c1c(C(=O)N(C)Cc2cccc(F)c2F)nn(-c2ccc(F)cc2)c1CC[C@@H](O)C[C@@H](O)CC(=O)[O-].[Na+] | 9 | – | 0.6 | 5700 | -81 | -22 | 9500 | -45 | – | –
4 | COc1ccc(CN(C)C(=O)c2nn(-c3ccc(F)cc3)c(CC[C@@H](O)C[C@@H](O)CC(=O)O)c2C(C)C)cc1 | 12 | – | 0.3 | 5800 | -57 | – | – | – | – | –
5 | CC(C)c1c(C(=O)N(C)[C@H](C)c2ccccc2)nn(-c2ccc(F)cc2)c1CC[C@@H](O)C[C@@H](O)CC(=O)[O-].[Na+] | – | – | 0.3 | 1900 | -62 | -10 | – | – | -11 | –
6 | CC[C@H](C)C(=O)O[C@H]1C[C@H](O)C=C2C=C[C@H](C)[C@H](CC[C@@H](O)C[C@@H](O)CC(=O)O)[C@H]21 [PRAVASTATIN] | 13 | -0.67 | 17 | 7600 | – | – | 450 | – | – | 100
7 | CC(C)c1c(C(=O)N(C)[C@@H](C)c2ccccc2)nn(-c2ccc(F)cc2)c1CC[C@@H](O)C[C@@H](O)CC(=O)O | – | – | 3.5 | 41000 | – | – | – | – | – | –
8 | CC(C)c1c(C(=O)N2CCCC2c2ccccc2)nn(-c2ccc(F)cc2)c1CC[C@@H](O)C[C@@H](O)CC(=O)O (stereo partly specified) | 7.3 | – | 4 | 130 | – | – | – | – | – | –
9 | CC(C)c1c(C(=O)NCc2ccc(C(=O)N(C)C)cc2)nn(-c2ccc(F)cc2)c1CC[C@@H](O)C[C@@H](O)CC(=O)O | 25 | – | 23 | 21000 | – | – | – | – | – | –
10 | Cc1ccc(CN(C)C(=O)c2nn(-c3ccc(F)cc3)c(CC[C@@H](O)C[C@@H](O)CC(=O)O)c2C(C)C)cc1 | 9.9 | – | 1.8 | 4000 | – | – | – | – | – | –
11 | CC(C)c1c(C(=O)N(Cc2ccccc2)C(C)C)nn(-c2ccc(F)cc2)c1CC[C@@H](O)C[C@@H](O)CC(=O)O | 9.8 | – | 10 | 9800 | – | – | – | – | – | –
12 | COCc1c(C(C)C)nc(C(C)C)c(/C=C/[C@@H](O)C[C@@H](O)CC(=O)O)c1-c1ccc(F)cc1 [CERIVASTATIN] | – | – | 1.7 | 3 | – | – | – | – | – | –

Second part, led by results:

Row | IC50 [1] [nM] | LogP [8] | Structure (SMILES) | IC50 (Hepatocyte [2]) [nM] | IC50 (L6) [nM] | % change in cholesterol synthesis vs control at 10 mg/kg (Syrian golden hamster [3]) [%] | Percent change in cholesterol synthesis vs control at 10 mg/kg (Syrian golden hamster [4]) [%] | Ratio IC50 (Hepatocyte [5]) | Activity (Cavia porcellus [6]) [%] | Activity (Cavia porcellus [7]) [%] | ED50 (Cavia porcellus [9]) [mg/kg]
13 | 4.8 | – | CC(C)c1c(C(=O)N(C)Cc2ccccc2F)nn(-c2ccc(F)cc2)c1CC[C@@H](O)C[C@@H](O)CC(=O)O | 0.5 | 17000 | -69 | -30 | – | – | – | –
14 | 3.8 | – | CC(C)c1c(C(=O)NCc2ccc(F)cc2)nn(-c2ccc(F)cc2)c1CC[C@@H](O)C[C@@H](O)CC(=O)O | 0.7 | 490 | – | – | – | – | – | –
15 | 6.1 | – | Cc1cccc(CN(C)C(=O)c2nn(-c3ccc(F)cc3)c(CC[C@@H](O)C[C@@H](O)CC(=O)[O-])c2C(C)C)c1.[Na+] | 0.6 | 4800 | -72 | – | 8000 | -15 | – | –
16 | 2.8 | – | COc1ccc(CNC(=O)c2nn(-c3ccc(F)cc3)c(CC[C@@H](O)C[C@@H](O)CC(=O)O)c2C(C)C)cc1 | 0.4 | 460 | – | – | – | – | – | –
17 | 7 | – | CC(C)c1c(C(=O)N(C)Cc2ccc(F)cc2F)nn(-c2ccc(F)cc2)c1CC[C@@H](O)C[C@@H](O)CC(=O)[O-].[Na+] | 2.1 | 4400 | -82 | -17 | 2100 | -32 | – | –
18 | 6.6 | – | CC(C)c1c(C(=O)N(C)Cc2ccc(F)cc2)nn(-c2ccc(F)cc2)c1CC[C@@H](O)C[C@@H](O)CC(=O)O | 0.5 | 6000 | -71 | – | – | – | – | –
19 | 1.5 | – | CC(C)c1c(C(=O)N2CCCC(c3ccccc3)C2)nn(-c2ccc(F)cc2)c1CC[C@@H](O)C[C@@H](O)CC(=O)O (stereo partly specified) | 0.4 | 680 | -80 | -15 | – | – | – | –
20 | 3.1 | – | CC(C)c1nc(N(C)S(C)(=O)=O)nc(-c2ccc(F)cc2)c1/C=C/[C@@H](O)C[C@@H](O)CC(=O)O [ROSUVASTATIN] | 0.3 | 250 | -76 | -46 | 830 | -42 | – | 9.3
21 | 3.9 | – | CC(C)c1c(C(=O)N(C)Cc2cccc(F)c2)nn(-c2ccc(F)cc2)c1CC[C@@H](O)C[C@@H](O)CC(=O)O | 0.2 | 6000 | -65 | – | – | – | – | –
22 | 4.7 | – | CC(C)c1c(C(=O)NCc2ccccc2)nn(-c2ccc(F)cc2)c1CC[C@@H](O)C[C@@H](O)CC(=O)O | 0.3 | 100 | – | – | – | – | – | –
23 | 2.2 | – | CC(C)c1c(C(=O)NCc2cccc(C#N)c2)nn(-c2ccc(F)cc2)c1CC[C@@H](O)C[C@@H](O)CC(=O)O | 1.4 | 2400 | – | – | – | – | – | –
24 | 1.9 | – | Cc1ccc(CNC(=O)c2nn(-c3ccc(F)cc3)c(CC[C@@H](O)C[C@@H](O)CC(=O)[O-])c2C(C)C)cc1.[Na+] | 0.9 | 730 | -74 | -15 | 810 | -41 | – | 3.6
25 | 5.9 | – | CC(C)c1c(C(=O)N(C)Cc2ccccc2)nn(-c2ccc(F)cc2)c1CC[C@@H](O)C[C@@H](O)CC(=O)[O-].[Na+] | 0.2 | 3100 | -61 | -16 | 16000 | -20 | – | –
26 | 6.1 | – | CC(C)c1c(C(=O)N2CCCCC2c2ccccc2)nn(-c2ccc(F)cc2)c1CC[C@@H](O)C[C@@H](O)CC(=O)O (stereo partly specified) | 1.1 | 330 | – | – | – | – | – | –
27 | 3.8 | – | CCN(Cc1ccccc1)C(=O)c1nn(-c2ccc(F)cc2)c(CC[C@@H](O)C[C@@H](O)CC(=O)O)c1C(C)C | 5.5 | 4400 | – | – | – | – | – | –
28 | 2 | – | CC(C)c1c(C(=O)N2CCC[C@H](c3ccccc3)C2)nn(-c2ccc(F)cc2)c1CC[C@@H](O)C[C@@H](O)CC(=O)O | 0.3 | – | -78 | – | – | – | – | –
